Results gathered from unrelated publications.
Each line is one published result; the experiments were not run side by side.
Target: Ephrin type-A receptor 2 (EPHA2, Homo sapiens, UniProt P29317)

SMILES	effect on	action	method	concentration	endpoint	result
CC(C)(C)c1cc(C=C(C#N)C#N)cc(Br)c1O	enzyme activity	inhibitor	–	0.5 µM	remaining activity	105%
Cn1cncc1[C@@](O)(COc1ccc(C#N)cc1-c1ccc(OC(F)(F)F)cc1)c1ccc(C#N)cc1	cell-free assay	–	competition with immobilised ligand	1 µM	remaining binding	89%
Cn1cc(-c2cccc(N3CCc4c(sc5c4CC(C)(C)C5)C3=O)c2CO)cc(Nc2ccncn2)c1=O	enzyme activity	inhibitor	–	1 µM	inhibition	16%
O=c1[nH]c2ccccc2n1C1CCN(Cc2ccc(-c3[nH]c4cc5ncnc5cc4nc3-c3ccccc3)cc2)CC1	cell-free assay	–	–	0.5 µM	remaining signal	103%
N#CC1(c2ccccn2)CCN(Cc2cc(C(=O)O)c(=O)n3ccccc23)CC1	cell-free assay	–	competition with immobilised ligand	1 µM	remaining binding	83%
COc1cc(Nc2ncc(F)c(Nc3ccc4c(n3)NC(=O)C(C)(C)O4)n2)cc(OC)c1OC	binding	–	competition with immobilised ligand	10 µM	inhibition	90%
COc1ncccc1-c1cnn2ccc(N3CCN(C(=O)OC(C)C)CC3)nc12	binding	–	competition with immobilised ligand	1 µM	remaining binding	79%
Cn1cc(-c2cc(F)cc(N3CCn4c(cc5c4CCCC5)C3=O)c2CO)cc(Nc2ccc(N3CCN(C4COC4)CC3)cn2)c1=O	enzyme activity	inhibitor	–	0.1 µM	inhibition	-1%
Cc1nn(C)cc1-c1nc2c(N3CCN(Cc4ccc(Cl)cc4)CC3)c(Cl)cnc2[nH]1	binding	–	competition with immobilised ligand	1 µM	remaining binding	100%
Nc1ncc(-c2nc(N3CCOCC3)nc(N3CCOCC3)n2)c(C(F)F)n1	cell-free assay	–	competition with immobilised ligand	10 µM	remaining binding	94%
